MEKK2 mut-MEK5 = signal of MEK5 binding to mutant human MEKK2 PB1 domain | percent response, % at 10 µM | actives 0.35% (n = 290,000) | bead flow cytometry, Alexa488-MEK5 binding to MEKK2 mutant; in the data active means percent response above about 24%, passing the limit was not always enough
VIM-2 inhibitor = blocks Pseudomonas aeruginosa VIM-2 metallo-beta-lactamase | purified VIM-2, nitrocefin hydrolysis, epi-absorbance fluorescence | inhibition, % at 5.6 µM | actives 0.89% (n = 290,000) | AID 1527;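 active means inhibition above the mean of all tested compounds plus 3 SD, cutoff set per screening run, cut at about 7.5% in these data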;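 further: red hydrolysis product quenches plate fluorescence so inhibitors raise well fluorescence; 0% = enzyme with DMSO and 100% = DMSO without enzyme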
MEKK3 PB1 HTS = MEKK3-MEK5 PB1 interaction, increase or decrease; bead-based flow cytometry, Alexa488-MEK5 binding to MEKK3; actives lie on both sides; 0 = blocked by unlabeled MEK5, 100 = vehicle; binding response (% of control), % at 10 µM; actives 1.4% (n = 290,000); AID 1529;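 active means binding response more than 3 SD above or below the average of its plate-row segment, actives on both sides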;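 further: Alexa488 bead fluorescence after subtracting the streptavidin-only scavenger bead signal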
Target sequence (Q99759 whole entry, looked up): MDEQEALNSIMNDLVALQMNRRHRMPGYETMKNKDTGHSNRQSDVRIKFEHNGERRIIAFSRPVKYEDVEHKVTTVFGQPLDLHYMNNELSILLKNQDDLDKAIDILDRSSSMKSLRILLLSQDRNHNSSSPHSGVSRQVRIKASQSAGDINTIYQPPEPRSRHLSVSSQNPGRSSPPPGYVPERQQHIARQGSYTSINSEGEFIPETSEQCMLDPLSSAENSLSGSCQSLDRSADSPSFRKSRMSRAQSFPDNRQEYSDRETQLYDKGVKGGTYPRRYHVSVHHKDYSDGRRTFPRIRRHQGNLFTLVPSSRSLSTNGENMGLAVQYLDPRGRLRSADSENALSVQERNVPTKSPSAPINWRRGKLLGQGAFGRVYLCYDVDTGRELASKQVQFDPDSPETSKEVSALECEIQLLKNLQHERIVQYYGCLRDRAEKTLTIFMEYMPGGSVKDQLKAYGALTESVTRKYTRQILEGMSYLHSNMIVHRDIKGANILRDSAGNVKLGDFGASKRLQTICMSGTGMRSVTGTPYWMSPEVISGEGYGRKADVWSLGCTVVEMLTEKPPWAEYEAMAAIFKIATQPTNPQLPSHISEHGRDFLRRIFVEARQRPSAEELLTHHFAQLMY
IMP-1 inh = inhibitors of Pseudomonas aeruginosa IMP-1 metallo-beta-lactamase; purified IMP-1, nitrocefin hydrolysis, epi-absorbance fluorescence; inhibition, % at 5.6 µM; actives 0.45% (n = 290,000); AID 1556;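 active means inhibition above the mean plus 3 SD of all compounds in the same screening run, cut at about 4.5% in these data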;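 further: 0% = IMP-1 with DMSO and 100% = DMSO wells lacking enzyme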
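System: purified IMP-1; amount: IMP-1 0.2 nM before substrate addition; compound: single dose, 5.6 µM; times: 25 °C, 15 min preincubation, 25 min reaction; signal: Epi-absorbance via hydrolysed-nitrocefin quenching of white-plate fluorescence, 480/530 nm, EDTA stop; benchmarks: DMSO with and without IMP-1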
MEKK2 WT-MEK5 = raises or lowers MEK5 binding to wildtype human MEKK2 PB1 domain; Q9Y2U5; bead flow cytometry, Alexa488-MEK5 binding to MEKK2 WT; actives lie on both sides; binding response (% of control), % at 10 µM; actives 1.1% (n = 290,000); AID 1531; in the data active means binding response below about 67% or above about 130%
MEKK2wt confirm = raises or lowers MEK5 binding to wildtype human MEKK2, retest; shares compounds with MEKK3 PB1 HTS; actives 2.4% (n = 5,900); AID 1892; bead flow cytometry, Alexa488-MEK5 binding to MEKK2 WT; actives lie on both sides; binding response (% of control), % at 10 µM; in the data active means binding response below about 16% or above about 210%; inactive means in between
MEKK2mut confirm = signal of MEK5 binding to mutant human MEKK2, retest. shares compounds with MEKK3 PB1 HTS. bead flow cytometry, Alexa488-MEK5 binding to MEKK2 mutant. percent response, % at 10 µM. actives 2% (n = 5,900). AID 1893; in the data active means percent response mostly above about 71%, no sharp cut-off; inactive means mostly below about 38%;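 further: higher means compound restores mutant binding toward wildtype level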
MEKK3-MEK5 inh = MEKK3-MEK5 PB1 inhibition, single concentration confirmation; shares compounds with MEKK3 PB1 HTS; actives 1.8% (n = 5,900); binding response (% of control), % at 10 µM; bead flow cytometry, Alexa488-MEK5 binding to MEKK3; hits give low values;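 active means binding response below 72% of control, or above a set upper limit, though filed actives all read lower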;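 further: 100% = DMSO only wells and 0% = binding blocked by excess unlabeled MEK5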
* = called active by the depositor; / = not tested or not shown; [ ] = another dose, or the depositor's remark. Shown are actives, neighbours in structure and some others; about 3.4% of the full set was active somewhere.

SMILES	MEKK2 mut-MEK5	VIM-2 inhibitor	MEKK3 PB1 HTS	IMP-1 inh	MEKK2 WT-MEK5	MEKK2wt confirm	MEKK2mut confirm	MEKK3-MEK5 inh
Cc1nc(NC(=O)/C=C/c2ccccc2)sc1C(=O)NCCO	79*	-2	139*	0	129	97	-6	98
CN(C)CCN(C(=O)c1ccc2c(c1)CCCC2)c1nc2c(F)cccc2s1	11	0	102	0	117	/	/	/
COc1ccc(C(=O)Nc2ccc3nc(N4CCN(C)CC4)cc(C)c3c2)c(OC)c1	24*	1	106	-1	156*	142	34	108
O=C(N1CCOCC1)N1CCN(c2nc(-c3ccccc3)cs2)CC1	11	-1	104	-1	104	/	/	/
O=C(NC1CC1)C1=C[C@H](c2ccc(C(F)(F)F)cc2)C[C@H](OCCCCO)O1	2	/	107	/	102	/	/	/
O=C1CC(c2ccccc2)CC(O)=C1C=NCCCN1CCOCC1 (configuration not stated)	-11	1	81*[inhibitor]	0	89	100	-7	103
O=C(Nc1ccc(F)cc1)c1ccc(-n2ccnc2)nc1	1	-2	102	-6	105	/	/	/
COc1ccc(C2/C=C\CN(C(=O)NC34CC5CC(CC(C5)C3)C4)CC(=O)N2Cc2ccc(F)cc2)cc1 (configuration not stated)	2	/	123	/	147*	96	-1	102
O=C(CN1CCOCC1)Nc1nc(-c2ccc3c(c2)CCN3S(=O)(=O)c2ccccc2)cs1	-26	-4	2.0*[inhibitor]	-6	3.0*[inhibitor]	99	-9	101
CCN(CC)c1ccc(/C=C(/C#N)c2nc3ccc(C)cc3[nH]2)c(OC(C)C)c1	95*	5	115	3	78	91	-18	89
Cn1c(N/N=C\c2cccc(O)c2)cc(=O)n(C)c1=O	0	-2	146*	-3	107	101	-7	98
COc1ccc(/C=N/NC(=O)c2ccc(O)cc2)cc1CN1CCCc2ccccc21	24	-4	97	-3	44*[inhibitor]	88	-9	103
C/C=C/c1ccc(OCc2cc(=O)n3cc(C)ccc3n2)c(OC)c1	9	-1	108	-2	107	/	/	/
CC1(C)Cc2c(sc(N)c2C#N)C(C)(C)N1	-8	-3	106	-3	96	/	/	/
CCOC(=O)CNC(=O)CSc1nc(-c2ccc(C)cc2)ns1	2	0	129*	-2	119	117	6	100
COc1ccc(SC[C@H](CC(C)C)N2CCN(C)CCC2=O)cc1	2	/	128*	/	146*	113	-1	103
CCOc1ccccc1NC(=O)C1=C(C)NC(=O)NC1c1cccs1 (configuration not stated)	9	-2	104	-3	109	/	/	/
Cn1ccsc1=NC(=O)c1ccccc1OC(F)F	-4	-2	93	-2	94	/	/	/
CCc1cc(=O)oc2cc(C)cc(OC(C)C(=O)NC3CC(C)(C)NC(C)(C)C3)c12 (configuration not stated)	2	2	103	-2	103	/	/	/
CC(Sc1ccc(Cl)cc1)C(=O)NNC(=O)c1csc(N2CCOCC2)n1 (configuration not stated)	3	-3	100	-1	101	/	/	/
O=C(NCCc1ccccc1)c1ccc2c(c1)OCO2	2	-1	98	-3	103	/	/	/
O=C(O)c1ccc(N/N=C2/CCSc3ccc(F)cc32)cc1	13	-4	104	-2	106	/	/	/
O=C(O)c1ccc(CP(=O)(c2ccccc2)c2ccccc2)cc1	11	-1	122*	-2	123	105	5	105
O=C(N/N=C/c1cccc(Oc2ccccc2)c1)c1ccccc1Br	3	-2	107	-3	102	/	/	/
CC(C)OCCCNC(=O)Cc1ccc(F)cc1	-11	-3	94	-4	91	/	/	/
SMILES	MEKK2 mut-MEK5	VIM-2 inhibitor	MEKK3 PB1 HTS	IMP-1 inh	MEKK2 WT-MEK5	MEKK2wt confirm	MEKK2mut confirm	MEKK3-MEK5 inh
CCOC(=O)C1CCCN(C(=O)c2ccc(CNS(=O)(=O)c3ccc(C)cc3)cc2)C1 (configuration not stated)	8	-4	104	-3	104	/	/	/
NC(=O)COC(=O)c1cc(-c2cccs2)nn1-c1ccccc1	0	-7	136*	-5	115	101	4	100
Cc1c(CNC2CCC(C)CC2)c(C(=O)O)c(C)n1Cc1ccccc1 (configuration not stated)	1	-2	140*	-5	111	109	8	106
Cc1onc(-c2c(F)cccc2Cl)c1C(=O)OCC(=O)NC(N)=O	-12	-4	104	-3	97	/	/	/
CCn1c(-c2nn(C)c(C)c2Cl)n[nH]c1=S	2	2	101	-4	99	/	/	/
CNC(=O)N(C1=NCCCCC1)c1ccc(Br)cc1	0	-1	129*	-3	103	107	7	107
CNC(=O)/C(C#N)=C/c1cn(CC(=O)NCc2ccco2)c2ccccc12	1	0	100	0	102	/	/	/
Cc1ccc(/C=C/C(=O)NC2CCS(=O)(=O)C2)cc1 (configuration not stated)	0	1	104	0	101	/	/	/
C=C(C)C(=O)Nc1nnc(-c2ccccc2C)s1	-9	-8	74*[inhibitor]	-3	66	103	4	102
COc1ccc(N2CCN(c3cc(C)c4cccc(C)c4n3)CC2)cc1	-11	1	67*[inhibitor]	-1	86	98	-6	100
COCCCN1CN(S(=O)(=O)c2ccc(Cl)cc2)c2nc3ccccc3nc21	10	-2	97	-2	99	/	/	/
Cn1c(SCC(=O)c2ccccc2)nnc1-c1ccccn1	-12	0	92	-3	94	/	/	/
Cc1ccc(CNC(=O)C2CCN(C(=O)c3cccc(Cl)c3)CC2)cc1	4	-1	97	-2	98	/	/	/
Cc1ccccc1-c1nnc2c3ccccc3c(C)nn12	3	0	105	-2	97	/	/	/
Cc1nn(CCCC(=O)NCc2ccccc2)c(C)c1[N+](=O)[O-]	-1	-4	96	-3	103	/	/	/
O=C(CCSCCc1ccncc1)NCCCN1CCOCC1	-5	-1	91	-2	98	/	/	/
O=C1c2ccccc2C(Nc2cccnc2)N1Cc1ccccc1Cl (configuration not stated)	5	0	109	-2	110	/	/	/
Cc1ccnc(NC(=O)/C=C/c2cccs2)c1	58*	-2	120	-2	178*	105	-7	97

Screening results as filed in PubChem.
